Measurements from ChEMBL document CHEMBL2311378, “Synthesis and biological activity against Trypanosoma cruzi of substituted 1,4-naphthoquinones” (Eur J Med Chem, 2013).

Key:
[1] = test system: Trypanosoma cruzi; experiment: Antitrypanosomal activity against Trypanosoma cruzi Y bloodstream trypomastigotes isolated from infected Swiss mouse blood assessed as lysis level at 0.5 uM after 24 hrs; assay type: functional
[2] = test system: Trypanosoma cruzi; experiment: Antitrypanosomal activity against Trypanosoma cruzi Y bloodstream trypomastigotes isolated from infected Swiss mouse blood assessed as lysis level at 8.0 uM after 24 hrs; assay type: functional
[3] = test system: Trypanosoma cruzi; experiment: Antitrypanosomal activity against Trypanosoma cruzi Y bloodstream trypomastigotes isolated from infected Swiss mouse blood assessed as lysis level at 32.0 uM after 24 hrs; assay type: functional
[4] = test system: Trypanosoma cruzi; experiment: Antitrypanosomal activity against Trypanosoma cruzi Y bloodstream trypomastigotes isolated from infected Swiss mouse blood assessed as lysis level after 24 hrs; assay type: functional, organism-based
How it was run: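 Infected mouse blood diluted with healthy mouse blood to 10⁶ trypomastigotes ml⁻¹. Compounds dissolved in DMSO, added to the blood, and incubated at 4 °C for 24 h. Remaining trypomastigotes were counted. Run in triplicate alongside DMSO and crystal violet controls. IC50 is the concentration lysing 50% of parasites.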

[5] = test system: Trypanosoma cruzi; experiment: Antitrypanosomal activity against Trypanosoma cruzi Y bloodstream trypomastigotes isolated from infected Swiss mouse blood assessed as lysis level at 2.0 uM after 24 hrs; assay type: functional

Compound	IC50 [4] [µM]	Activity [1] [%]	Activity [2] [%]	Activity [3] [%]	Activity [5] [%]
CCCCCCCC/C=C/CCCCCCCC1=C(C)C(=O)c2ccccc2C1=O	32.6	27.2	35.1	34	25.1
CCCCC/C=C/C/C=C/CCCCCCCC1=CC(=O)c2ccccc2C1=O	26.4	0	30.9	49.2	7.8
CCCCCCCC1=C(CCCCCCC)C(=O)c2ccccc2C1=O	124	8.1	10.6	18.3	8.9
COc1ccc(C(CC(=O)O)C2=CC(=O)c3ccccc3C2=O)cc1 (racemic)	48.5	0	14.1	38.7	10.5
CN(C)c1ccc(C(=C2C=CC(=[N+](C)C)C=C2)c2ccc(N(C)C)cc2)cc1 [GENTIAN VIOLET]	31	–	–	–	–
O=C1C=C(O)C(=O)c2ccccc21 [LAWSONE]	> 2500	–	–	–	–

These reach a lower IC50 [4]. Values come first.

IC50 [4] [µM]	Compound	Activity [1] [%]	Activity [2] [%]	Activity [3] [%]	Activity [5] [%]
25.1	O=C1C(CCCCc2ccccc2)=C(CCCCc2ccccc2)C(=O)c2ccccc21	3	35.1	44	21.5
17.4	COc1ccc(C(CC(=O)O)C2=C(C)C(=O)c3ccccc3C2=O)cc1 (racemic)	12	34	55	24.6
16.9	CCCCC/C=C/C/C=C/CCCCCCCC1=C(C)C(=O)c2ccccc2C1=O	15.2	47.1	44.5	25.6
10.6	CCCCCCCC/C=C/CCCCCCCC1=C(O)C(=O)c2ccccc2C1=O	13.1	51.3	57.6	22.5
8.1	CCCCCCCC/C=C/CCCCCCCC1=CC(=O)c2ccccc2C1=O	37.2	46.1	49.2	45.5
7.8	CCCCC/C=C\C/C=C/CCCCCCCC1=C(O)C(=O)c2ccccc2C1=O	44.5	42.9	50.8	47.6
